Measurements gathered from unrelated publications.
Protocols differ between the studies behind these lines.
Cell line: PC-3
Effect on: cell growth or viability

| SMILES | test | conditions | endpoint | value |
| --- | --- | --- | --- | --- |
| C=CC(=O)c1cccnc1Nc1cccc(C(F)(F)F)c1 | SRB | 48 h | GI50 | 11.4 µM |
| CCOc1ccc2c(C)c(CC)c(=O)oc2c1C | MTT | 500 µg/mL | viability | 7.6% |
| Cc1nc(Nc2ccc3c(c2)/C(=C/c2ccccc2)C(=O)N3C)c2ccccc2n1 | MTT |  | IC50 | 18.7 µM |
| COc1ccc(-c2cc(-c3ccc(Cl)cc3)c3c(=O)n(C)c(=O)n(C)c3n2)cc1 | MTT | 48 h | IC50 | 13.5 µM |
| CCCOc1nc(-c2cccc(O)c2)cc(-c2cc3cc(Cl)ccc3nc2N2CCOCC2)c1C#N | MTT | 72 h | IC50 | 0.542 µM |
| COc1ccc(-c2cc(-c3cccc(Br)c3)c3c(=O)n(C)c(=O)n(C)c3n2)cc1 | MTT | 48 h | IC50 | 18.4 µM |
| CCc1c(C)c2ccc(OCc3nnc(S)n3N)c(C)c2oc1=O | MTT | 31.25 µg/mL | viability | 58.5% |
| Cc1ccc(-c2cc(-c3ccc(Cl)c(F)c3)c3c(=O)n(C)c(=O)n(C)c3n2)cc1 | MTT | 48 h | IC50 | 41.5 µM |
| COc1cc2ncnc(Nc3ccc4c(c3)/C(=C/c3ccccc3)C(=O)N4)c2cc1OC | MTT |  | IC50 | 4.17 µM |
| Cc1c(Cc2ccccc2)c(=O)oc2c(C)c(OCC(=O)NN=Cc3ccc([N+](=O)[O-])cc3)ccc12 | MTT | 31.25 µg/mL | viability | 31.3% |
| Cc1ccc(-c2cc(-c3ccc(N(C)C)cc3)c3c(=O)n(C)c(=O)n(C)c3n2)cc1 | MTT | 48 h | IC50 | 21.5 µM |
| Cc1c(Cc2ccccc2)c(=O)oc2c(C)c(OCC(=O)NN=Cc3ccc(Cl)cc3)ccc12 | MTT | 500 µg/mL | viability | 5.27% |
| Cc1nc2ccc(CN(C)c3ccc(C(=O)N[C@@H](CCC(=O)O)C(=O)O)s3)cc2c(=O)[nH]1 | MTT | 48 h | IC50 | 3.09 µM |
| Cc1c(Cc2ccccc2)c(=O)oc2c(C)c(OCC(=O)NN=Cc3ccccc3)ccc12 | MTT | 62.5 µg/mL | viability | 26.3% |
| O=C(O)c1cccnc1Nc1cccc(C(F)(F)F)c1 | SRB | 48 h | GI50 | > 30 µM |
| Cc1ccc(-c2cc(-c3ccc(N(C)C)cc3)c3c(=O)[nH]c(=O)[nH]c3n2)cc1 | MTT | 48 h | IC50 | 17.4 µM |
| Nc1n[nH]c2nc(-c3cccc(O)c3)cc(-c3cc4cc(Cl)ccc4nc3N3CCOCC3)c12 | MTT | 72 h | IC50 | 0.166 µM |
| COc1ccc(-c2cc(-c3ccc(N(C)C)cc3)c3c(=O)n(C)c(=O)n(C)c3n2)cc1 | MTT | 48 h | IC50 | 5.18 µM |
| Cc1nc(Nc2ccc3c(c2)C(C)(C)C(=O)N3C)c2ccccc2n1 | MTT |  | IC50 | 26.3 µM |
| CCc1c(C)c2ccc(OCC(=O)NNC(=S)Nc3ccccc3)c(C)c2oc1=O | MTT | 1000 µg/mL | viability | 2.47% |
| Cc1nc(N(Cc2ccccc2)c2ccc3c(c2)/C(=C/c2ccccc2)C(=O)N3Cc2ccccc2)c2ccccc2n1 (mixture of isomers) | MTT |  | IC50 | 0.56 µM |
| O=C(NO)c1ccc(CNc2nc3cccc(-c4ccc5c(c4)OCO5)n3n2)cc1 | SRB |  | GI50 | 0.63 µM |
| COc1cc2ncnc(Nc3ccc4c(c3)/C(=C/c3cccc(Cl)c3)C(=O)N4C)c2cc1OC | MTT |  | IC50 | 22.2 µM |
| CCCOc1ccc2c(C)c(CC)c(=O)oc2c1C | MTT | 125 µg/mL | viability | 56.8% |
| COc1ccc(-c2cc(-c3ccc(Cl)cc3)c3c(=O)[nH]c(=O)[nH]c3n2)cc1 | MTT | 48 h | IC50 | 5.24 µM |
| COc1cc2ncnc(Nc3ccc4c(c3)/C(=C/c3ccccc3)C(=O)N4C)c2cc1OC | MTT |  | IC50 | 37.9 µM |
